pPAFAH FP inh: inhibitors of human plasma PAF acetylhydrolase (pPAFAH). Q13093. recombinant pPAFAH, FP-rhodamine probe fluorescence polarization. inhibition, % at 3.39 µM. actives 1.5% (n = 330,000). AID 463082;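 active = inhibition above the mean inhibition across the screen plus 3 SD, cut at about 25% in these data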;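 note: inhibitors block binding of the rhodamine activity-based probe so polarization drops; 0% = enzyme with DMSO and 100% = wells lacking pPAFAH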
HTRA1 inhibitor: blocks human HTRA1 serine peptidase; recombinant HTRA1, FP-rhodamine activity-based probe, fluorescence polarization; inhibition, % at 5.96 µM; actives 0.5% (n = 340,000); AID 504803; in the data active = inhibition above about 36%;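 note: 0% = enzyme with DMSO and 100% = wells lacking enzyme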
mABHD4 FP: inhibitors of mouse ABHD4. Q8VD66. purified mABHD4, FP-Rh probe fluorescence polarization. inhibition, % at 8.92 µM. actives 0.54% (n = 370,000). AID 720543;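 active = inhibition exceeding the mean over every tested compound plus 3 SD, cut at about 30% in these data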;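 note: 0% = plate median of compound wells and 100% = S159A mutant with DMSO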
Target sequence (Q8VD66 whole entry, looked up): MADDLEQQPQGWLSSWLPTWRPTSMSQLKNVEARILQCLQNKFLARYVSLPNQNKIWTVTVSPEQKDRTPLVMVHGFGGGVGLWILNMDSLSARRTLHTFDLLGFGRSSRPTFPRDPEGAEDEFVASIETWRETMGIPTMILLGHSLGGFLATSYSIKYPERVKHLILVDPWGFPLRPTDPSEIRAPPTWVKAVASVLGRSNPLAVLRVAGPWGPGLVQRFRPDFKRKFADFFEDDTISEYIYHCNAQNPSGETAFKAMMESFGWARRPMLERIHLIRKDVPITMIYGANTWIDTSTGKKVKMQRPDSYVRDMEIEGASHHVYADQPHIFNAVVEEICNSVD
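Test system: mouse ABHD4 enzyme, wild type. Reagent: FP-Rh fluorescent activity-based probe, added after compound pre-incubation. Timing: pre-incubation 45 min, probe exposure 60 min, at 25 °C. Technique: FP readout, ex 525 nm / em 598 nm. Benchmarks: high control S159A mutant with DMSO, low control median of compound wells.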
PAFAH2 FP inh: PAFAH2 (human) inhibition; AID 492956; inhibition, % at 3.39 µM; Q99487; recombinant PAFAH2, FP-rhodamine activity probe, fluorescence polarization; actives 0.99% (n = 340,000);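 active = inhibition above the mean over all tested compounds plus 3 SD, cut at about 30% in these data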;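 note: inhibitors block probe labeling of enzyme so polarization drops; 0% = enzyme with DMSO and 100% = wells lacking PAFAH2 protein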
PAFAH1B3 FP inh: blocks human PAF acetylhydrolase 1B catalytic subunit 3; actives 0.28% (n = 340,000); recombinant PAFAH1B3, FP-rhodamine probe, fluorescence polarization; Q15102; inhibition, % at 3.39 µM;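 active = inhibition above the screen-wide average of all tested compounds plus 3 SD, cut at about 25% in these data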;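 note: 0% = enzyme with DMSO only and 100% = wells lacking PAFAH1B3 protein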
PAFAH1B2 FP inh: PAFAH1B2 (human) inhibition; actives 1.2% (n = 340,000); recombinant PAFAH1B2, FP-rhodamine activity probe, fluorescence polarization; AID 492953; inhibition, % at 3.39 µM; P68402;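 active = inhibition above the mean of all tested compounds plus 3 SD, cut at about 24% in these data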;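 note: 0% = enzyme with DMSO and 100% = wells lacking PAFAH1B2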
Numbers without * were called inactive; x = not tested or not shown. This is a sample that favours compounds with a hit; in the whole collection about 2.8% have one here.

SMILES	pPAFAH FP inh	HTRA1 inhibitor	mABHD4 FP	PAFAH2 FP inh	PAFAH1B3 FP inh	PAFAH1B2 FP inh
O=C(CNS(=O)(=O)c1cc2ccccc2s1)N1CCN(c2ccccn2)CC1	x	x	3	x	x	x
CC(C)CN1C(=O)C[C@]2(C(=O)N(C)c3ccc(NC(=O)C(C)(C)C)cc32)C1c1ccccc1 (stereo partly drawn)	x	x	3	x	x	x
O=C1c2cccn2CC2Cc3ccccc3N12 (stereo not drawn)	x	x	3	x	x	x
Cc1c(NC(=O)C(C)OC(=O)C23CC4CC(CC(Br)(C4)C2)C3)c(=O)n(-c2ccccc2)n1C (stereo not drawn)	-8	-24	4	-3	2	48*
CC1CC(NC(=O)CC#N)CC(C)(C)C1 (stereo not drawn)	2	2	1	-1	-6	4
Cc1ccc(-c2cc3nc(-c4ccco4)cc(N4CCN(Cc5ccoc5)CC4)n3n2)cc1	x	x	-20	x	x	x
Nc1nc(SCC(=O)C23CC4CC(CC(C4)C2)C3)n[nH]1	3	-8	-3	0	-2	27*
O=c1c(OC2OC(CO)C(O)C(O)C2O)c(-c2ccc(O)c(O)c2)oc2cc(O)cc(O)c12 (stereo not drawn)	29*	27	15	-7	46*	3
N/C(=N\OC(=O)c1ccc([N+](=O)[O-])cc1)c1ccc(Br)cc1	4	0	-2	-6	5	7
COc1ccc([N+](=O)[O-])cc1NC(=O)COC(=O)C12CC3CC(CC(O)(C3)C1)C2	x	6	-1	x	x	x
Cc1ccccc1C(=O)N(C)[C@H]1C[C@H]2c3[nH]c4c(-c5ccccc5)cccc4c3CCN2C[C@H]1[C@H](C)O	x	x	5	x	x	x
CC(COc1cccc([N+](=O)[O-])c1)CN1CCC(C(O)(c2ccccc2)c2ccccc2)CC1 (stereo not drawn)	x	x	3	x	x	x
Cc1ccc(S(=O)(=O)N2CCN(C(=O)CSc3ccc(F)cc3)CC2)cc1	2	3	-3	2	15	26*
O=S(=O)(Nc1cccc(-c2ccc(N3CCCCCC3)nn2)c1)c1ccccc1Cl	29*	-37	-63	-14	-1	21
Cc1ccc(-n2nnnc2SCCNS(=O)(=O)c2ccccc2)cc1C	29*	-28	-9	6	6	-3
COC(=O)[C@]12C[C@H](CC(=O)N3CCCC3)C(=O)N(Cc3ccc(Cl)cc3Cl)C1=C[C@H](C1CCCC1)O[C@@H]2C	x	x	5	x	x	x
COc1cccc(CNC(=O)C2CCN(c3nc(OC)nc(OC)n3)CC2)c1	x	x	-5	x	x	x
CCOc1ccc(NS(=O)(=O)c2ccc(C(=O)N(C)CC(=O)Nc3ccc(C)cc3)cc2)cc1	33*	-14	-4	9	2	0
Cc1ccc(NC(=O)c2cc(S(=O)(=O)N3CCCCC3)ccc2N2CCOCC2)cc1S(=O)(=O)N(C)C	x	3	-4	28	26*	27*
NC(=S)n1[nH]c(-c2ccc([N+](=O)[O-])cc2)c(N=Nc2ccc(O)cc2)c1=O	32*	11	23	11	11	7
COc1cccc(/C=C/C(=O)Nc2ccc3[nH]c(=O)[nH]c3c2)c1	12	-2	5	4	0	2
S=c1[nH]nc(-c2ccccc2)n1/N=C/C=C/c1ccco1	31*	13	27	11	15	1
CN(C)c1ccc(NC(=O)Nc2ccc3c(c2)c(=O)n(C)n3Cc2ccccc2)cc1	x	x	24	x	x	x
O=C(Cc1ccccc1)NCCc1ccc(Cl)cc1Cl	-6	-3	x	3	6	4
Cc1cccc(NS(=O)(=O)c2ccc(OCC(=O)N3CCCC3)cc2)c1	34*	7	2	7	8	10
CCC(C)NC(=O)COc1ccc(OCc2ccccc2)cc1 (stereo not drawn)	6	-2	2	8	4	27*
CCN(CC)c1ccc(NC(=O)CSc2nc(C3CC3)nc3ccccc23)cc1C	31*	5	4	7	7	4
Cc1ccc(S(=O)(=O)Nc2ccc3c(c2)nc(CCN2CCCC2)n3C)cc1	0	-5	4	0	-3	6
Cc1cccc(NC(=O)Cn2cnc3ccc(S(=O)(=O)N4CCC(C)CC4)cc3c2=O)n1	1	-5	-5	-1	1	24*
CCOC(=O)n1cc(C(=O)c2ccccc2O)cn1	5	-5	6	20	-1	-3

Screens as filed in PubChem.
